Data from ChEMBL document CHEMBL1158040, “Biological activities and 3D QSAR studies of a series of Delisea pulchra (cf. fimbriata) derived natural products” (J Nat Prod, 2006).
In brackets after ≈: the same amount, converted by molar mass. Activity calls are given as the source filed them. No cut-off for these calls is given here.

tested on: Lu1; test: Cytotoxicity against human Lu1 cells; type: functional; settings: read-out: ED50 (the source's name)

SMILES | EC50 [µg/mL]
CCC[C@@H](OC(C)=O)C1=C(Br)[C@@](OC)(C(Br)Br)OC1=O | > 20

tested on: Escherichia coli; test: Antimicrobial activity against Escherichia coli at 10 ug; type: functional, organism-based; settings: not given
Summary of the method: (§1)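 Direct bioautography: each compound is spotted onto TLC plates and the solvent evaporated. The test organism is then grown directly on the plate. Growth inhibition is scored at the spot as active (+) or very active (++). Where a number is given, it is the radius in mm of the inhibition zone around the spot.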

SMILES | Activity
CCC[C@@H](OC(C)=O)C1=C(Br)[C@@](OC)(C(Br)Br)OC1=O | inactive

tested on: KB; test: Cytotoxicity against vinblastine-sensitive human KB cells; type: functional; settings: read-out: ED50 (the source's name)

SMILES | EC50 [µg/mL]
CCC[C@@H](OC(C)=O)C1=C(Br)[C@@](OC)(C(Br)Br)OC1=O | 3.9 (≈ 8.14 µM)

tested on: Bacillus subtilis; test: Antimicrobial activity against Bacillus subtilis at 10 ug; type: functional, organism-based; settings: not given; summary of the method: as §1

SMILES | Activity
CCC[C@@H](OC(C)=O)C1=C(Br)[C@@](OC)(C(Br)Br)OC1=O | Active

tested on: LNCaP; test: Cytotoxicity against human LNCAP cells; type: functional; settings: read-out: ED50 (the source's name)

SMILES | EC50 [µg/mL]
CCC[C@@H](OC(C)=O)C1=C(Br)[C@@](OC)(C(Br)Br)OC1=O | 3.6 (≈ 7.52 µM)

tested on: Micrococcus luteus; test: Antimicrobial activity against Micrococcus luteus at 10 ug; type: functional, organism-based; settings: not given; summary of the method: as §1

SMILES | Activity
CCC[C@@H](OC(C)=O)C1=C(Br)[C@@](OC)(C(Br)Br)OC1=O | Active

tested on: Bacillus subtilis; test: Antimicrobial activity against Bacillus subtilis at 1 ug; type: functional, organism-based; settings: not given; summary of the method: as §1

SMILES | Activity
CCC[C@@H](OC(C)=O)C1=C(Br)[C@@](OC)(C(Br)Br)OC1=O | inactive

tested on: Bacillus subtilis; test: Antimicrobial activity against Bacillus subtilis at 5 ug; type: functional, organism-based; settings: not given; summary of the method: as §1

SMILES | Activity
CCC[C@@H](OC(C)=O)C1=C(Br)[C@@](OC)(C(Br)Br)OC1=O | Active

tested on: Micrococcus luteus; test: Antimicrobial activity against Micrococcus luteus at 0.1 ug; type: functional, organism-based; settings: not given; summary of the method: as §1

SMILES | Activity
CCC[C@@H](OC(C)=O)C1=C(Br)[C@@](OC)(C(Br)Br)OC1=O | inactive

tested on: Penicillium oxalicum; test: Antimicrobial activity against Penicillium oxalicum at 0.1 ug; type: functional; settings: not given; summary of the method: as §1

SMILES | Activity
CCC[C@@H](OC(C)=O)C1=C(Br)[C@@](OC)(C(Br)Br)OC1=O | inactive

molecular target: Human immunodeficiency virus type 1 reverse transcriptase (Human immunodeficiency virus 1) (UniProt Q72547); test: Inhibition of HIV1 RT at 200 uM; settings: not given
Summary of the method: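 HIV-1 reverse transcriptase inhibition was measured in an ELISA-based system.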

SMILES | Activity
CCC[C@@H](OC(C)=O)C1=C(Br)[C@@](OC)(C(Br)Br)OC1=O | inactive

tested on: Escherichia coli; test: Antimicrobial activity against Escherichia coli at 1 ug; type: functional, organism-based; settings: not given; summary of the method: as §1

SMILES | Activity
CCC[C@@H](OC(C)=O)C1=C(Br)[C@@](OC)(C(Br)Br)OC1=O | inactive

tested on: Penicillium oxalicum; test: Antimicrobial activity against Penicillium oxalicum at 1 ug; type: functional; settings: read-out: IZ; summary of the method: as §1

SMILES | zone of inhibition at 1 µg/disc [mm]
CCC[C@@H](OC(C)=O)C1=C(Br)[C@@](OC)(C(Br)Br)OC1=O | 6

tested on: Penicillium oxalicum; test: Antimicrobial activity against Penicillium oxalicum at 5 ug; type: functional; settings: read-out: IZ; summary of the method: as §1

SMILES | zone of inhibition at 5 µg/disc [mm]
CCC[C@@H](OC(C)=O)C1=C(Br)[C@@](OC)(C(Br)Br)OC1=O | 14

tested on: Escherichia coli; test: Antimicrobial activity against Escherichia coli at 0.1 ug; type: functional, organism-based; settings: not given; summary of the method: as §1

SMILES | Activity
CCC[C@@H](OC(C)=O)C1=C(Br)[C@@](OC)(C(Br)Br)OC1=O | inactive

tested on: ZR-75-1; test: Cytotoxicity against human ZR-75-1 cells; type: functional; settings: read-out: ED50 (the source's name)

SMILES | EC50 [µg/mL]
CCC[C@@H](OC(C)=O)C1=C(Br)[C@@](OC)(C(Br)Br)OC1=O | 2.8 (≈ 5.85 µM)

tested on: KB; test: Cytotoxicity against human KB cells; type: functional; settings: read-out: ED50 (the source's name)

SMILES | EC50 [µg/mL]
CCC[C@@H](OC(C)=O)C1=C(Br)[C@@](OC)(C(Br)Br)OC1=O | 4.1 (≈ 8.56 µM)

tested on: Plasmodium falciparum; test: Antimalarial activity against chloroquine-sensitive Plasmodium falciparum D6; type: functional, organism-based; settings: not given
Summary of the method: (§2)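 In vitro growth inhibition of Plasmodium falciparum clones D6 (chloroquine-sensitive) and W2 (chloroquine-resistant); IC50 reported in μg/mL.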

SMILES | IC50 [µg/mL]
CCC[C@@H](OC(C)=O)C1=C(Br)[C@@](OC)(C(Br)Br)OC1=O | 5 (≈ 10.4 µM)

tested on: Escherichia coli; test: Antimicrobial activity against Escherichia coli at 5 ug; type: functional, organism-based; settings: not given; summary of the method: as §1

SMILES | Activity
CCC[C@@H](OC(C)=O)C1=C(Br)[C@@](OC)(C(Br)Br)OC1=O | inactive

tested on: KB; test: Cytotoxicity against vinblastine-resistant human KB cells; type: functional; settings: read-out: ED50 (the source's name)
Summary of the method: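 The vinblastine-resistant KB-V1 line was tested both with and without added vinblastine in the cultured tumour-cell cytotoxicity panel. Results are reported as ED50.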

SMILES | EC50 [µg/mL]
CCC[C@@H](OC(C)=O)C1=C(Br)[C@@](OC)(C(Br)Br)OC1=O | 6.2 (≈ 12.9 µM)

tested on: Penicillium oxalicum; test: Antimicrobial activity against Penicillium oxalicum at 10 ug; type: functional; settings: read-out: IZ; summary of the method: as §1

SMILES | zone of inhibition at 10 µg/disc [mm]
CCC[C@@H](OC(C)=O)C1=C(Br)[C@@](OC)(C(Br)Br)OC1=O | 16

tested on: Micrococcus luteus; test: Antimicrobial activity against Micrococcus luteus at 5 ug; type: functional, organism-based; settings: not given; summary of the method: as §1

SMILES | Activity
CCC[C@@H](OC(C)=O)C1=C(Br)[C@@](OC)(C(Br)Br)OC1=O | Active

tested on: Plasmodium falciparum; test: Antimalarial activity against chloroquine-resistant Plasmodium falciparum W2; type: functional, organism-based; settings: not given; summary of the method: as §2

SMILES | IC50 [µg/mL]
CCC[C@@H](OC(C)=O)C1=C(Br)[C@@](OC)(C(Br)Br)OC1=O | > 10

tested on: not listed separately; test: Inhibition of TK assessed as residual activity at 200 ug/ml; settings: not given
Summary of the method: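 The enzyme was tyrosine kinase p56lck, with test compounds at 200 μg/mL. The read-out is the remaining enzyme activity.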

SMILES | Activity [%]
CCC[C@@H](OC(C)=O)C1=C(Br)[C@@](OC)(C(Br)Br)OC1=O | 22.7

tested on: Bacillus subtilis; test: Antimicrobial activity against Bacillus subtilis at 0.1 ug; type: functional, organism-based; settings: not given; summary of the method: as §1

SMILES | Activity
CCC[C@@H](OC(C)=O)C1=C(Br)[C@@](OC)(C(Br)Br)OC1=O | inactive

tested on: not listed separately; test: Selectivity index, ratio of IC50 for human KB cells to IC50 for Plasmodium falciparum D6; type: toxicity, cell-based; settings: KB cells versus Plasmodium falciparum D6, read-out: Ratio IC50
Summary of the method: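 Plasmodium falciparum clones were assayed in vitro: D6 (chloroquine-sensitive) and W2 (chloroquine-resistant). IC50 is in μg/mL. The selectivity index is the ratio of the antimalarial to the cytotoxic activity.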

SMILES | selectivity ratio
CCC[C@@H](OC(C)=O)C1=C(Br)[C@@](OC)(C(Br)Br)OC1=O | 1

tested on: Micrococcus luteus; test: Antimicrobial activity against Micrococcus luteus at 1 ug; type: functional, organism-based; settings: not given; summary of the method: as §1

SMILES | Activity
CCC[C@@H](OC(C)=O)C1=C(Br)[C@@](OC)(C(Br)Br)OC1=O | inactive
